Source: ChEMBL document CHEMBL1687766, “In vitro activity of the new multivalent glycopeptide-cephalosporin antibiotic TD-1792 against vancomycin-nonsusceptible Staphylococcus isolates” (Antimicrob Agents Chemother, 2010)
≈ marks a conversion by molar mass, not a printed value.

Legend:
Format in all cases: functional
Staphylococcus aureus [1] = assay: Antimicrobial activity against vancomycin-intermediate Staphylococcus aureus isolate NJ992 assessed as bacterial count at 32 times MIC after 24 hrs by colony counting method in presence of 50% human serum
How it was run: (§1)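 Triplicate 24-h time-kill in 50% human serum (heated 56°C 1 h, filtered) mixed with supplemented Mueller-Hinton broth, giving final 25 μg/ml Ca broth strength for TD-1792 and 50 for daptomycin. […] Samples from 0 to 24 h were counted on BHI agar (35°C, 24 h). Value is log10 CFU/ml change from baseline.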

Staphylococcus aureus [2] = assay: Antimicrobial activity against vancomycin-intermediate Staphylococcus aureus after 24 hrs by microdilution method; settings: for MBC / MIC50 / MIC90: Staphylococcus aureus, 24 h
How it was run: (§2)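 Broth microdilution per CLSI, inoculum 5 × 10^5 CFU/ml, Mueller-Hinton broth with 12.5 μg/ml magnesium and 25 μg/ml calcium (SMHB). Daptomycin was instead tested in SMHB at physiologic calcium (final 1.1 to 1.3 mM). Incubation 24 h at 35°C; MIC read; run in duplicate. MBC from 5-μl samples of clear wells plated on BHI agar, 24 h at 35°C.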

Staphylococcus aureus [3] = assay: Antimicrobial activity against vancomycin-intermediate Staphylococcus aureus after 24 hrs by microdilution method in presence of 50% human serum; settings: for MBC / MIC50 / MIC90: Staphylococcus aureus, 24 h
How it was run: (§3)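 Broth microdilution per CLSI, inoculum 5 × 10^5 CFU/ml, 24 h at 35°C, in duplicate. Medium was 50% (vol/vol) human serum plus 50% broth, final 25 SMHB for TD-1792 and 50 SMHB for daptomycin. Serum was heated 56°C for 1 h and filtered through 0.8, 0.5 and 0.22 μm. MBC by plating clear wells on BHI agar.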

Staphylococcus aureus [4] = assay: Antimicrobial activity against vancomycin-resistant Staphylococcus aureus isolate MI after 24 hrs by microdilution method; how it was run: as §2
Staphylococcus aureus [5] = assay: Antimicrobial activity against vancomycin-intermediate Staphylococcus aureus isolate NJ992 assessed as bacterial count at 8 times MIC after 24 hrs by colony counting method
How it was run: (§4)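 24-h time-kill run in triplicate in supplemented Mueller-Hinton broth (12.5 μg/ml Mg, 25 μg/ml Ca), adjusted to 1.1–1.3 mM Ca for daptomycin. […] Samples were taken at 0, 1, 4, 8 and 24 h and counted on BHI agar after 24 h at 35°C. Value is log10 CFU/ml change from baseline at 24 h.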

Staphylococcus aureus [6] = assay: Antimicrobial activity against vancomycin-resistant Staphylococcus aureus isolate PA assessed as bacterial count at 32 times MIC after 24 hrs by colony counting method in presence of 50% human serum
How it was run: (§5)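 Time-kill in triplicate, starting inoculum 5 × 10^6 CFU/ml from a mid-exponential culture. Medium was 50% heat-treated, filtered human serum plus 50% broth, final 25 SMHB for TD-1792 and 50 SMHB for daptomycin. Drug at multiples of MIC. Samples to 24 h were plated on BHI agar for 24 h at 35°C. Value is the log10 CFU/ml change from baseline at 24 h.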

Staphylococcus aureus [7] = assay: Ratio of MIC for vancomycin-intermediate Staphylococcus aureus isolate MU50 in presence of 50% human serum to MIC for vancomycin-intermediate Staphylococcus aureus isolate MU50
How it was run: (§6)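 Ratio of the broth microdilution MIC (5 × 10^5 CFU/ml, 24 h, 35°C, duplicate) measured in 50% heat-treated human serum/supplemented Mueller-Hinton broth to the MIC measured in supplemented broth alone.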

Staphylococcus aureus [8] = assay: Antimicrobial activity against vancomycin-intermediate Staphylococcus aureus isolate MU50 assessed as bacterial count at 32 times MIC after 24 hrs by colony counting method in presence of 50% human serum; how it was run: as §1
Staphylococcus aureus [9] = assay: Antimicrobial activity against vancomycin-intermediate Staphylococcus aureus isolate NJ992 assessed as bacterial count at 4 times MIC after 24 hrs by colony counting method in presence of 50% human serum; how it was run: as §1
Staphylococcus aureus [10] = assay: Antimicrobial activity against vancomycin-resistant Staphylococcus aureus isolate PA assessed as bacterial count at 16 times MIC after 24 hrs by colony counting method
How it was run: (§7)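 Time-kill in triplicate. Mid-exponential culture (OD600 ~0.3) diluted in supplemented Mueller-Hinton broth to 5 × 10^6 CFU/ml. Daptomycin was run at physiologic calcium, 1.1 to 1.3 mM. […] Samples at 0, 1, 4, 8 and 24 h were diluted in cold saline or vacuum filtered, then spiral-plated on BHI agar for 24 h at 35°C. Value is the log10 CFU/ml change from baseline at 24 h.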

Staphylococcus aureus [11] = assay: Antimicrobial activity against vancomycin-resistant Staphylococcus aureus isolate MI assessed as bacterial count at 8 times MIC after 24 hrs by colony counting method; how it was run: as §7
Staphylococcus aureus [12] = assay: Antimicrobial activity against vancomycin-intermediate Staphylococcus aureus isolate NJ992 assessed as bacterial count at 16 times MIC after 24 hrs by colony counting method; how it was run: as §4
Staphylococcus aureus [13] = assay: Antimicrobial activity against vancomycin-resistant Staphylococcus aureus isolate NY after 24 hrs by microdilution method in presence of 50% human serum; how it was run: as §3
Staphylococcus aureus [14] = assay: Antimicrobial activity against vancomycin-intermediate Staphylococcus aureus isolate MU50 assessed as bacterial count at 32 times MIC after 24 hrs by colony counting method; how it was run: as §4
Staphylococcus aureus [15] = assay: Antimicrobial activity against vancomycin-intermediate Staphylococcus aureus isolate MU50 after 24 hrs by microdilution method; settings: isolate MU50, 24 h; how it was run: as §2
Staphylococcus aureus [16] = assay: Antimicrobial activity against vancomycin-resistant Staphylococcus aureus isolate MI assessed as bacterial count at 16 times MIC after 24 hrs by colony counting method in presence of 50% human serum; how it was run: as §5
Staphylococcus aureus [17] = assay: Antimicrobial activity against vancomycin-resistant Staphylococcus aureus isolate MI assessed as bacterial count at 4 times MIC after 24 hrs by colony counting method in presence of 50% human serum; how it was run: as §5
[18] = test system: Staphylococcus haemolyticus; assay: Ratio of MIC for vancomycin-intermediate Staphylococcus haemolyticus in presence of 50% human serum to MIC for vancomycin-intermediate Staphylococcus haemolyticus; how it was run: as §6
Staphylococcus aureus [19] = assay: Antimicrobial activity against vancomycin-intermediate Staphylococcus aureus isolate NJ992 assessed as bacterial count at 4 times MIC after 24 hrs by colony counting method; how it was run: as §4
Staphylococcus aureus [20] = assay: Antimicrobial activity against vancomycin-intermediate Staphylococcus aureus isolate MU50 assessed as bacterial count at 16 times MIC after 24 hrs by colony counting method in presence of 50% human serum; how it was run: as §1
[21] = test system: Staphylococcus haemolyticus; assay: Antimicrobial activity against vancomycin-intermediate Staphylococcus haemolyticus after 24 hrs by microdilution method; settings: for MBC / MIC50 / MIC90: Staphylococcus haemolyticus, 24 h
How it was run: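 CLSI broth microdilution in supplemented Mueller-Hinton broth (12.5 μg/ml Mg, 25 μg/ml Ca), with Ca adjusted to 1.1–1.3 mM for daptomycin. Inoculum was 5 × 10^5 CFU/ml, incubated 24 h at 35°C, done in duplicate. For MBC, clear wells were plated on BHI agar and read after 24 h at 35°C.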

Staphylococcus aureus [22] = assay: Antimicrobial activity against vancomycin-intermediate Staphylococcus aureus isolate NJ992 assessed as bacterial count at 32 times MIC after 24 hrs by colony counting method; how it was run: as §4

Structure (SMILES)	log10CFU/ml (Staphylococcus aureus [1])	MBC50 (Staphylococcus aureus [2]) [µg/mL]	MBC90 (Staphylococcus aureus [2]) [µg/mL]	MBC (Staphylococcus aureus [2]) [µg/mL]	MIC50 (Staphylococcus aureus [2]) [µg/mL]	MIC90 (Staphylococcus aureus [2]) [µg/mL]	MBC50 (Staphylococcus aureus [3]) [µg/mL]	MBC90 (Staphylococcus aureus [3]) [µg/mL]	MBC (Staphylococcus aureus [3]) [µg/mL]	MIC50 (Staphylococcus aureus [3]) [µg/mL]	MIC90 (Staphylococcus aureus [3]) [µg/mL]	MBC (Staphylococcus aureus [4]) [µg/mL]	MIC (Staphylococcus aureus [4]) [µg/mL]	log10CFU/ml (Staphylococcus aureus [5])	log10CFU/ml (Staphylococcus aureus [6])	Ratio (Staphylococcus aureus [7])	log10CFU/ml (Staphylococcus aureus [8])	log10CFU/ml (Staphylococcus aureus [9])	log10CFU/ml (Staphylococcus aureus [10])	log10CFU/ml (Staphylococcus aureus [11])	further results
CN[C@H](CC(C)C)C(=O)N[C@H]1C(=O)N[C@@H](CC(N)=O)C(=O)N[C@H]2C(=O)N[C@H]3C(=O)N[C@H](C(=O)N[C@H](C(=O)NCCCO/N=C(\C(=O)N[C@@H]4C(=O)N5C(C(=O)[O-])=C(C[n+]6ccccc6)CS[C@H]45)c4nc(N)sc4Cl)c4cc(O)cc(O)c4-c4cc3ccc4O)[C@H](O)c3ccc(c(Cl)c3)Oc3cc2cc(c3O[C@@H]2O[C@H](CO)[C@@H](O)[C@H](O)[C@H]2O[C@H]2C[C@](C)(N)[C@H](O)[C@H](C)O2)Oc2ccc(cc2Cl)[C@H]1O	4.92	0.06 (≈ 0.0303 µM)	0.125 (≈ 0.063 µM)	0.015 (≈ 0.00756 µM)	0.06 (≈ 0.0303 µM)	0.125 (≈ 0.063 µM)	0.25	0.5	0.03	0.25	0.5	0.5 (≈ 0.252 µM)	0.25 (≈ 0.126 µM)	4.48	5.09	2	4.81	3.61	4.17	3.27	log10CFU/ml (Staphylococcus aureus [12]): 4.94; MBC (Staphylococcus aureus [13]): 0.5 µg/mL; MIC (Staphylococcus aureus [13]): 0.25 µg/mL; log10CFU/ml (Staphylococcus aureus [14]): 4.92; MBC (Staphylococcus aureus [15]): 0.03 µg/mL (≈ 0.0151 µM); MIC (Staphylococcus aureus [15]): 0.03 µg/mL (≈ 0.0151 µM); log10CFU/ml (Staphylococcus aureus [16]): 4.11; log10CFU/ml (Staphylococcus aureus [17]): 4.12; Ratio [18]: 2; log10CFU/ml (Staphylococcus aureus [19]): 3.84; log10CFU/ml (Staphylococcus aureus [20]): 4.37; MBC50 [21]: 0.06 µg/mL (≈ 0.0303 µM); MBC90 [21]: 0.125 µg/mL (≈ 0.063 µM); MBC [21]: 0.015 µg/mL (≈ 0.00756 µM); MIC50 [21]: 0.06 µg/mL (≈ 0.0303 µM); MIC90 [21]: 0.125 µg/mL (≈ 0.063 µM); log10CFU/ml (Staphylococcus aureus [22]): 5
CCCCCCCCCC(=O)N[C@@H](Cc1c[nH]c2ccccc12)C(=O)N[C@H](CC(N)=O)C(=O)N[C@@H](CC(=O)O)C(=O)N[C@@H]1C(=O)NCC(=O)N[C@@H](CCCN)C(=O)N[C@@H](CC(=O)O)C(=O)N[C@H](C)C(=O)N[C@@H](CC(=O)O)C(=O)NCC(=O)N[C@H](CO)C(=O)N[C@@H]([C@H](C)CC(=O)O)C(=O)N[C@@H](CC(=O)c2ccccc2N)C(=O)O[C@@H]1C	5.04	1 (≈ 0.617 µM)	2 (≈ 1.23 µM)	0.25 (≈ 0.154 µM)	1 (≈ 0.617 µM)	1 (≈ 0.617 µM)	4	8	1	1	4	0.25 (≈ 0.154 µM)	0.25 (≈ 0.154 µM)	3.86	5.11	2	5.23	4.78	5.14	5	log10CFU/ml (Staphylococcus aureus [12]): 4.68; MBC (Staphylococcus aureus [13]): 0.25 µg/mL; MIC (Staphylococcus aureus [13]): 0.25 µg/mL; log10CFU/ml (Staphylococcus aureus [14]): 5.12; MBC (Staphylococcus aureus [15]): 1 µg/mL (≈ 0.617 µM); MIC (Staphylococcus aureus [15]): 1 µg/mL (≈ 0.617 µM); log10CFU/ml (Staphylococcus aureus [16]): 4.6; log10CFU/ml (Staphylococcus aureus [17]): 2.53; Ratio [18]: 2; log10CFU/ml (Staphylococcus aureus [19]): 3.61; log10CFU/ml (Staphylococcus aureus [20]): 5.09; MBC50 [21]: 1 µg/mL (≈ 0.617 µM); MBC90 [21]: 2 µg/mL (≈ 1.23 µM); MBC [21]: 0.25 µg/mL (≈ 0.154 µM); MIC50 [21]: 1 µg/mL (≈ 0.617 µM); MIC90 [21]: 1 µg/mL (≈ 0.617 µM); log10CFU/ml (Staphylococcus aureus [22]): 4.93
